Reference: ChEMBL document CHEMBL3580662, “(R)-2-Phenylpyrrolidine Substituted Imidazopyridazines: A New Class of Potent and Selective Pan-TRK Inhibitors” (ACS Med Chem Lett, 2015)

How the values were obtained:
[1] = Cytotoxicity against wild type mouse BA/F3 cells assessed as inhibition of cell proliferation after 48 hrs by luciferase reporter gene assay in presence of recombinant mouse IL3; type: functional, cell-based; conditions: BaF3, 48 h
In short: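 Parental wild-type Ba/F3 cells grown with IL-3; proliferation assay, IC50 in μM.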

[2] = Cmax in Wistar rat at 10 mg/kg, po; type: ADME, organism-based; parameters: dose 10 mg/kg, route oral; conditions: in vivo
In short: (§1)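 Male Wistar rats given 3 mg/kg IV and 10 mg/kg PO, formulated as a solution in 75% PEG300/25% D5W. Plasma PK parameters derived: CL, Vss, T1/2, AUC and Cmax after oral dosing, and F(%).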

KM12 [3] = assay: Antitumor activity against human KM12 cells xenografted in CRL RNU nude rat assessed as induction of tumor regression at 50 mg/kg, po bid administered for 14 days relative to vehicle-treated control; type: functional
In short: (§2)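 Female CRL RNU nude rats transplanted with KM12 tumor tissue; dosing started 10 days postimplant, twice daily for 14 days at 6.25, 12.5, 25 or 50 mg/kg alongside vehicle. Efficacy read as tumor volume.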

[4] = Ratio of Cmax in brain to Cmax in plasma of Balb/C mouse at 20 mg/kg, po; type: ADME, organism-based; conditions: brain and plasma, read-out: BPR
[5] = Oral bioavailability in Wistar rat at 10 mg/kg; type: ADME, organism-based; conditions: in vivo; in short: as §1
[6] = Plasma clearance in Wistar rat at 3 mg/kg, iv and 10 mg/kg, po; type: ADME, organism-based; in short: as §1
[7] = target: Tyrosine-protein kinase JAK2 (Homo sapiens, UniProt O60674); assay: Inhibition of Tel-fused JAK2 (unknown origin) expressed in mouse BA/F3 cells after 48 hrs by luciferase reporter gene assay in absence of recombinant mouse IL3; type: cell-based; conditions: baf3
Sequence of Tyrosine-protein kinase JAK2 (O60674 whole entry, looked up, the tested form may be a part): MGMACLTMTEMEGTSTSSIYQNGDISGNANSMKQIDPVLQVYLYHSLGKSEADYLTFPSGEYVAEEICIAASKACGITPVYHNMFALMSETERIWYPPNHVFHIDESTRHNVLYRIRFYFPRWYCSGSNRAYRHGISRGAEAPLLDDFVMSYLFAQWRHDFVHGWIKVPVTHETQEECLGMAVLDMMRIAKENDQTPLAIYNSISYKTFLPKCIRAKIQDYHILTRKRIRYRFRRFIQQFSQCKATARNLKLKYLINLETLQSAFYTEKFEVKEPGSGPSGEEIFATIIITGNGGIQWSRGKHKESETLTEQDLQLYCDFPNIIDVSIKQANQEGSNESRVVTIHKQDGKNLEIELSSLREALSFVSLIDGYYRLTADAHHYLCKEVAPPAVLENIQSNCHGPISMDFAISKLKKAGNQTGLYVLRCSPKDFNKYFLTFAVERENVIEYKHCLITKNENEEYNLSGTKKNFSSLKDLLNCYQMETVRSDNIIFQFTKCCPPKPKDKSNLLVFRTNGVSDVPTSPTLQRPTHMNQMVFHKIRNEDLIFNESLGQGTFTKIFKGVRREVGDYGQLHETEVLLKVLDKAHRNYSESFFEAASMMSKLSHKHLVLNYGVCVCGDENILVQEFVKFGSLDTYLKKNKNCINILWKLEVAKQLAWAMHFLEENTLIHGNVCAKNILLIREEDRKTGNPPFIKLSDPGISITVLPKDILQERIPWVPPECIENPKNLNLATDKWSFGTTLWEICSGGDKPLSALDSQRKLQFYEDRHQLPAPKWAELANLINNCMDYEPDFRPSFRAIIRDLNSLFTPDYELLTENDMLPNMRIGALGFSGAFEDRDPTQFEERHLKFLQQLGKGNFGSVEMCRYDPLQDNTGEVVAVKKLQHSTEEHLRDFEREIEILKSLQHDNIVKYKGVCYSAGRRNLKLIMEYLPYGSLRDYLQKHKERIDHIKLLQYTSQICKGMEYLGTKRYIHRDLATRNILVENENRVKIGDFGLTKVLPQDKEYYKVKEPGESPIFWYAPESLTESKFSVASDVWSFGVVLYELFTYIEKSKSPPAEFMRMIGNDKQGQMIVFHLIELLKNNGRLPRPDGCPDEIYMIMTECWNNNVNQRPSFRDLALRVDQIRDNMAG

[8] = Ratio of AUC in brain to AUC in plasma of Balb/C mouse at 20 mg/kg, po; type: ADME, organism-based; conditions: brain and plasma, read-out: Ratio AUC
KM12 [9] = assay: Antitumor activity against human KM12 cells xenografted in po dosed CRL RNU nude rat assessed as tumor growth inhibition administered as bid for 14 days; type: functional, organism-based; in short: as §2
[10] = Volume of distribution at steady state in Wistar rat at 3 mg/kg, iv and 10 mg/kg, po; type: ADME, organism-based; conditions: in vivo, read-out: Vdss; in short: as §1
Rattus norvegicus [11] = assay: Plasma clearance in Wistar rat at 3 mg/kg, iv and 10 mg/kg, po relative to hepatic blood flow; type: ADME, organism-based; conditions: in vivo
[12] = Half life in Wistar rat at 3 mg/kg, iv and 10 mg/kg, po; type: ADME, organism-based; conditions: in vivo; in short: as §1
[13] = AUC in Wistar rat at 10 mg/kg, po; type: ADME, organism-based; conditions: in vivo; in short: as §1
Rattus norvegicus [14] = assay: Toxicity in CRL RNU nude rat xenografted with human KM12 cells assessed as increase in body weight at 25 to 50 mg/kg, po bid administered for 14 days measured on day 14 post last dose; type: organism-based; conditions: in vivo, 336 h
[15] = AUC in Sprague-Dawley rat at 10 mg/kg, po; type: ADME, organism-based; conditions: in vivo
In short: (§3)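 Male Sprague–Dawley rats dosed intravenously at 3 mg/kg and orally at 10 mg/kg, each as a solution in 75% PEG300/25% D5W. Plasma sampled for clearance, Vss, T1/2, oral AUC, Cmax and oral bioavailability F(%).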

[16] = Oral bioavailability in Sprague-Dawley rat at 10 mg/kg; type: ADME, organism-based; conditions: in vivo; in short: as §3
[17] = Half life in Sprague-Dawley rat at 3 mg/kg, iv and 10 mg/kg, po; type: ADME, organism-based; conditions: in vivo; in short: as §3
[18] = Cmax in Sprague-Dawley rat at 10 mg/kg, po; type: ADME, organism-based; parameters: dose 10 mg/kg, route oral; conditions: in vivo; in short: as §3
[19] = Volume of distribution at steady state in Sprague-Dawley rat at 3 mg/kg, iv and 10 mg/kg, po; type: ADME, organism-based; conditions: in vivo, read-out: Vdss; in short: as §3
[20] = Plasma clearance in Sprague-Dawley rat at 3 mg/kg, iv and 10 mg/kg, po; type: ADME, organism-based; in short: as §3
Rattus norvegicus [21] = assay: Plasma clearance in Sprague-Dawley rat at 3 mg/kg, iv and 10 mg/kg, po relative to hepatic blood flow; type: ADME, organism-based; conditions: in vivo
[22] = target: BDNF/NT-3 growth factors receptor (Homo sapiens, UniProt Q16620); assay: Inhibition of TRKB (unknown origin) by scintillation proximity assay
Sequence of BDNF/NT-3 growth factors receptor (Q16620 whole entry): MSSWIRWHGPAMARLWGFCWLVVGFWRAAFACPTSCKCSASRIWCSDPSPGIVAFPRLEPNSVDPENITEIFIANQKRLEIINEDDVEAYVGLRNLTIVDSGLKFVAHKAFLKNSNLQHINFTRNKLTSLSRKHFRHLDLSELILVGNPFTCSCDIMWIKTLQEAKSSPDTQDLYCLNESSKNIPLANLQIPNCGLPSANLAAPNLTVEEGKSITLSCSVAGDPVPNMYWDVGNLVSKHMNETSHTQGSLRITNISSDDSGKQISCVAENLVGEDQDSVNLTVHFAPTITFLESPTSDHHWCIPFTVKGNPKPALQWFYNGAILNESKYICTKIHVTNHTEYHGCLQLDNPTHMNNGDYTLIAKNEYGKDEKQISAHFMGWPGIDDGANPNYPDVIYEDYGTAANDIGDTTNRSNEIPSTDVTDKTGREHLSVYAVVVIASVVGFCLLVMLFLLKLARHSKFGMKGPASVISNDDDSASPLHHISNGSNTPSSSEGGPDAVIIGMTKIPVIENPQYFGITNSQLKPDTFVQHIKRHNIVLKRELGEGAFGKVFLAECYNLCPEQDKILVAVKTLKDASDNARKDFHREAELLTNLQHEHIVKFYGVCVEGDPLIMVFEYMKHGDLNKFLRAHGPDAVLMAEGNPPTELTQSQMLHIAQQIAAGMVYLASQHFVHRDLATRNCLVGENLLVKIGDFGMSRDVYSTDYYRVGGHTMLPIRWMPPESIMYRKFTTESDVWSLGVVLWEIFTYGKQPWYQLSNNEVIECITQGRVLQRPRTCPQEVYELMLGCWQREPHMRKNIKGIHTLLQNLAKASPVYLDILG
In short: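 TRKB biochemical inhibition measured by scintillation proximity assay; IC50 reported.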

N#Cc1ccc(-c2cnc3ccc(N4CCC[C@@H]4c4cccc(F)c4)nn23)cc1
IC50 [1]: > 10 µM

NS(=O)(=O)c1ccc(-c2cnc3ccc(NCc4cccc(F)c4)nn23)cc1
IC50 [1]: 2.53 µM

N#Cc1cccc(-c2cnc3ccc(NCc4ccccc4)nn23)c1
IC50 [1]: > 10 µM

OCc1ccc(-c2cnc3ccc(NCc4cccc(F)c4)nn23)cc1
IC50 [1]: 1.92 µM

N#Cc1ccc(-c2cnc3ccc(N4CCCC4c4cccc(F)c4)nn23)cc1 (racemic)
IC50 [1]: > 10 µM

CN(Cc1ccccc1)c1ccc2ncc(-c3ccc(C#N)cc3)n2n1
IC50 [1]: 5.89 µM

O=C(Nc1ccc(-c2cnc3ccc(NCc4cccc(F)c4)nn23)cc1)C1CCOCC1
IC50 [1]: 3 µM

N#Cc1ccc(-c2cnc3ccc(N4CCCCC4c4cccc(F)c4)nn23)cc1 (racemic)
IC50 [1]: > 10 µM

N#Cc1ccc(-c2cnc3ccc(N4CCOCC4c4cccc(F)c4)nn23)cc1 (racemic)
IC50 [1]: > 10 µM

N#Cc1ccc(-c2cnc3ccc(N4CCC[C@H]4c4cccc(F)c4)nn23)cc1
IC50 [1]: 9.23 µM

COc1ccccc1CNc1ccc2ncc(-c3ccc(C#N)cc3)n2n1
IC50 [1]: 1.01 µM

N#Cc1ccc(-c2cnc3ccc(NCc4cccc(F)c4)nn23)cc1
IC50 [1]: 3.92 µM

OC1CCN(c2cc(-c3cnc4ccc(N5CCC[C@@H]5c5cccc(F)c5)nn34)ccn2)CC1
Cmax [2]: 215 nM | Activity (KM12 [3]): 20% | IC50 [1]: 5.91 µM | Kp [4]: 0.2 | bioavailability [5]: 27% | clearance [6]: 45.2 mL/min/kg | IC50 [7]: 5.6 µM | Kp [8]: 0.2 | TGI (KM12 [9]): Dose-dependent effect | Vd [10]: 4.9 L/kg | CL (Rattus norvegicus [11]): 82% | half-life [12]: 96 min | AUC [13]: 1.88 µM·h | Activity (Rattus norvegicus [14]): Toxic

OC1CCN(c2cccc(-c3cnc4ccc(N5CCC[C@@H]5c5cccc(F)c5)nn34)n2)CC1
AUC [15]: 0.659 µM·h | IC50 [1]: > 10 µM | bioavailability [16]: 10% | half-life [17]: 49.8 min | Cmax [18]: 110 nM | Vd [19]: 2.3 L/kg | clearance [20]: 56.9 mL/min/kg | CL (Rattus norvegicus [21]): 100%

O=C(O)CN1CCN(c2cc(-c3cnc4ccc(N5CCC[C@@H]5c5cccc(F)c5)nn34)ccn2)CC1
AUC [15]: 1.9 µM·h | IC50 [1]: 4.79 µM | Kp [4]: 0.8 | bioavailability [16]: 26% | half-life [17]: 54 min | Cmax [18]: 250 nM | IC50 [7]: 2.7 µM | Vd [19]: 2.4 L/kg | Kp [8]: 0.8 | clearance [20]: 45.5 mL/min/kg | CL (Rattus norvegicus [21]): 82%

N#Cc1ccc(-c2cnc3ccc(NCc4ccccc4)nn23)cc1
IC50 [1]: 7.13 µM | IC50 [22]: 0.083 µM | IC50 [7]: 4.7 µM

Fc1cccc([C@H]2CCCN2c2ccc3ncc(-c4ccccn4)n3n2)c1
IC50 [1]: > 10 µM | IC50 [7]: 6.7 µM
